# Measured values as given in ChEMBL document CHEMBL2331083, “Magnolia Extract, Magnolol, and Metabolites: Activation of Cannabinoid CB2 Receptors and Blockade of the Related GPR55” (ACS Med Chem Lett, 2013).
# Activity calls are given as the source filed them. The rule behind the calls is not given here.
# Key:
# [1] = target: G-protein coupled receptor 55 (Homo sapiens) (UniProt Q9Y2T6); experiment: Antagonist activity at human GPR55 expressed in CHO cells assessed as inhibition of LPI-induced beta-arrestin translocation at 10 uM after 90 mins by luminescence assay; type: cell-based
# G-protein coupled receptor 55 (Homo sapiens), sequence (Q9Y2T6 whole entry, the tested form may be a part): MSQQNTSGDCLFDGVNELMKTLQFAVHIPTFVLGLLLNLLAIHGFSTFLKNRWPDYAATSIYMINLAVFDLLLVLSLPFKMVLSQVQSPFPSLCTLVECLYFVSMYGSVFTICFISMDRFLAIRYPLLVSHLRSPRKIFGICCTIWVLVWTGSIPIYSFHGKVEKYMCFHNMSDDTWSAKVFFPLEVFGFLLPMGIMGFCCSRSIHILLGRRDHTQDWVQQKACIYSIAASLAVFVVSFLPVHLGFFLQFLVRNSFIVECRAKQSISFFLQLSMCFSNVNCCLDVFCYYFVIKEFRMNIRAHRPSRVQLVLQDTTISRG
# In short: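 Human GPR55 expressed recombinantly in CHO cells. β-Arrestin recruitment stimulated by LPI (1 μM) was read as luminescence by β-galactosidase enzyme fragment complementation. Test agents at 10 μM, extract at 50 μg/mL, with the LPI response set to 100%. KB derived from the rightward shift of the LPI concentration-response curve with antagonist present at 10 μM. Three independent experiments in duplicate.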
# Cannabinoid receptor 2 [2] = target: T1, Cannabinoid receptor 2 (Homo sapiens, UniProt P34972); experiment: Agonist activity at recombinant human CB2 receptor expressed in CHO cells assessed as inhibition of forskolin-induced cAMP accumulation at 100 uM after 5 mins by cAMP-competition binding assay relative to CP55,940; type: functional, cell-based
# T1 sequence (P34972 whole entry): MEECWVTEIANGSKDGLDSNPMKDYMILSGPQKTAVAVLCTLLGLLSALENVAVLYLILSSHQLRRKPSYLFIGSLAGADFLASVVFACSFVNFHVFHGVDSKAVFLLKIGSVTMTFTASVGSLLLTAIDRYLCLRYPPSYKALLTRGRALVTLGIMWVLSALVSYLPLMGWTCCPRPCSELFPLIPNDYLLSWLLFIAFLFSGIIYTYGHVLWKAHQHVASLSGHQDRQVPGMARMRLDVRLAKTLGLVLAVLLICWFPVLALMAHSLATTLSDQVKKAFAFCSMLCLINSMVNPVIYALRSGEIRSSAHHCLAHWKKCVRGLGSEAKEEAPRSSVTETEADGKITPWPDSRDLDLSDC
# In short: (§1)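 Forskolin (10 μM)-stimulated cAMP accumulation in CHO cells stably expressing the human CB1 or CB2 receptor. Test agents at 100 μM. Efficacy given as a percentage of the maximal effect of the full agonist CP55,940 (1 μM), taken as 100%. At least three independent experiments, each run in duplicate.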
# Cannabinoid receptor 1 [3] = target: T2, Cannabinoid receptor 1 (Homo sapiens, UniProt P21554); experiment: Agonist activity at recombinant human CB1 receptor expressed in CHO cells assessed as inhibition of forskolin-induced cAMP accumulation after 5 mins by cAMP-competition binding assay; type: functional, cell-based
# T2 sequence (P21554 whole entry): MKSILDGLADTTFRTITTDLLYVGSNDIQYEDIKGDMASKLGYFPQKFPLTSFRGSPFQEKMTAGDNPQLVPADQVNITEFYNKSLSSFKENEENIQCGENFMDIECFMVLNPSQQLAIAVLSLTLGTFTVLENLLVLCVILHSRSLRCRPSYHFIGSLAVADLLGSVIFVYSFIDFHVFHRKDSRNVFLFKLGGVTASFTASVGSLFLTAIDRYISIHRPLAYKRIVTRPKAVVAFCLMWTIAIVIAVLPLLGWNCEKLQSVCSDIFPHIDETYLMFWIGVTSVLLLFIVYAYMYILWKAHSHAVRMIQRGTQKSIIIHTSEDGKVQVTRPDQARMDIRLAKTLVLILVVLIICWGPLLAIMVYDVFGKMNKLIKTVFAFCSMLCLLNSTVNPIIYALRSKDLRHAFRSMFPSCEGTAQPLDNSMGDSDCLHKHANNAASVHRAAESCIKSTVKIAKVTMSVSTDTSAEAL
# Cannabinoid receptor 1 [4] = target: T2, Cannabinoid receptor 1; experiment: Agonist activity at recombinant human CB1 receptor expressed in CHO cells assessed as inhibition of forskolin-induced cAMP accumulation at 100 uM after 5 mins by cAMP-competition binding assay relative to CP55,940; type: functional, cell-based; in short: as §1
# Cannabinoid receptor 1 [5] = target: T2, Cannabinoid receptor 1; experiment: biochemical; type: cell-based, CHO
# Cannabinoid receptor 2 [6] = target: T1, Cannabinoid receptor 2; experiment: Agonist activity at recombinant human CB2 receptor expressed in CHO cells assessed as inhibition of forskolin-induced cAMP accumulation after 5 mins by cAMP-competition binding assay; type: functional, cell-based
# [7] = target: T3, Monoglyceride lipase (Rattus norvegicus) (UniProt Q8R431); experiment: Inhibition of MAGL in rat brain microsome using pyrenylbutanamide as substrate after 60 mins by HPLC analysis; type: microsomes
# T3 sequence (whole entry): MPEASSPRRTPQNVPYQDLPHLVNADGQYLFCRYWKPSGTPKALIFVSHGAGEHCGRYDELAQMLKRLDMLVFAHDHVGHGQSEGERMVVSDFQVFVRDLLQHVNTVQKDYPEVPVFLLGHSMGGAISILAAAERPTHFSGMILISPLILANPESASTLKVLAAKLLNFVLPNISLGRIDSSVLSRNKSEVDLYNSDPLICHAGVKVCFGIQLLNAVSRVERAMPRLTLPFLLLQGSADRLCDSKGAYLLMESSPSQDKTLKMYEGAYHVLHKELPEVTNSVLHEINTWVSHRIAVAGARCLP
# In short: (§2)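 Rat brain preparations were used as the FAAH or MAGL enzyme source. Compounds were tested at 10 μM and the extract at 50 μg/mL, read as percent inhibition.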
# Cannabinoid receptor 2 [8] = target: T1, Cannabinoid receptor 2; experiment: Displacement of [3H]CP55,940 from recombinant human CB2 receptor expressed in CHO cells after 2 hrs by liquid scintillation counting; type: cell-based
# [9] = target: T4, Fatty-acid amide hydrolase 1 (Rattus norvegicus) (UniProt P97612); experiment: Inhibition of FAAH in rat brain microsome using pyrenylbutanamide as substrate after 60 mins by HPLC analysis; type: microsomes; in short: as §2
# T4 sequence (whole entry): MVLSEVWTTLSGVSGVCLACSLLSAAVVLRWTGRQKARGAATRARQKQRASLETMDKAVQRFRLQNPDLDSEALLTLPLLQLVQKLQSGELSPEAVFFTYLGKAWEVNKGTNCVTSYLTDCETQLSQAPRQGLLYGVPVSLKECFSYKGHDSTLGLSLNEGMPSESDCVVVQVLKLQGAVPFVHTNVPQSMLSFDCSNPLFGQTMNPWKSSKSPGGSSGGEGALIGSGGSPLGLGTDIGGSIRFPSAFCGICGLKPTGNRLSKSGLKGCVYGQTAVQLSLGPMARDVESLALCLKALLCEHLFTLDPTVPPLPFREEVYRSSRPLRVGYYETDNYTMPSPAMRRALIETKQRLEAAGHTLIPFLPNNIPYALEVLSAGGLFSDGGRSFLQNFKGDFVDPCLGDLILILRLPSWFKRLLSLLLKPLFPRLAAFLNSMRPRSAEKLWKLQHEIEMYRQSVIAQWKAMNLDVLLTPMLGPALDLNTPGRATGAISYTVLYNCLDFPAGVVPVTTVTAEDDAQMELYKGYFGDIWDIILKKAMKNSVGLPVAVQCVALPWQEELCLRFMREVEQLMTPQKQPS
# CHO = experiment: Ratio of EC50 for recombinant human CB1 receptor expressed in CHO cells to recombinant human CB2 receptor expressed in CHO cells assessed as inhibition of forskolin-induced cAMP accumulation; type: cell-based
# Cannabinoid receptor 1 [10] = target: T2, Cannabinoid receptor 1; experiment: Partial agonist activity at recombinant human CB1 receptor expressed in CHO cells assessed as inhibition of forskolin-induced cAMP accumulation at 100 uM after 5 mins by cAMP-competition binding assay relative to CP55,940; type: functional, cell-based
# In short: (§3)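 CHO cells recombinantly expressing human CB1 or CB2 receptor; forskolin (10 μM)-stimulated cAMP accumulation inhibited by test compound over a concentration range. Efficacy measured at 100 μM relative to the maximal effect of full agonist CP55,940 (1 μM) = 100%. EC50 from concentration-response curves; at least three independent experiments in duplicate, means ± SEM.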
# Cannabinoid receptor 2 [11] = target: T1, Cannabinoid receptor 2; experiment: Partial agonist activity at recombinant human CB2 receptor expressed in CHO cells assessed as inhibition of forskolin-induced cAMP accumulation at 100 uM after 5 mins by cAMP-competition binding assay relative to CP55,940; type: functional, cell-based; in short: as §3
# Cannabinoid receptor 2 [12] = target: T1, Cannabinoid receptor 2; settings: CHO, 10 uM
# [13] = target: G-protein coupled receptor 55 (Homo sapiens) (UniProt Q9Y2T6); experiment: Antagonist activity at human GPR55 expressed in CHO cells assessed as inhibition of LPI-induced beta-arrestin translocation after 90 mins by luminescence assay; type: cell-based
# In short: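 CHO cells expressing human GPR55; β-arrestin recruitment read as luminescence by β-galactosidase enzyme fragment complementation. LPI agonist curves run with and without test compound at 10 μM, giving a parallel shift from which KB was derived; single-point inhibition tested against LPI at 1 μM (100%). Three independent experiments in duplicate, means ± SEM.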
SMILES,inhibition [1] [%],Efficacy (Cannabinoid receptor 2 [2]) [%],EC50 (Cannabinoid receptor 1 [3]) [µM],Efficacy (Cannabinoid receptor 1 [4]) [%],Ki (Cannabinoid receptor 1 [5]) [µM],EC50 (Cannabinoid receptor 2 [6]) [µM],inhibition [7],Ki (Cannabinoid receptor 2 [8]) [µM],inhibition [9],Ratio EC50 (CHO),EC50 (Cannabinoid receptor 1 [10]) [µM],EC50 (Cannabinoid receptor 2 [11]) [µM],Efficacy (Cannabinoid receptor 2 [12]) [%],Kb [13] [µM]
C/C=C/c1ccc(O)c(-c2cc(/C=C/C)ccc2O)c1,0,55,> 10,134,> 10,8.73,inactive,3.14,inactive,,,,,
C=CCc1ccc(O)c(-c2cc(CC(O)CO)ccc2O)c1 (racemic),4,,,,> 10,,inactive,> 10,inactive,,,,,
C=CCc1ccc(O)c(-c2cc(CC=C)ccc2O)c1 [MAGNOLOL],0,31,,62,3.15,,inactive,1.44,inactive,6,18.3,3.28,,
CCCc1ccc(O)c(-c2cc(CCC)ccc2O)c1,96,,9.01,124,2.26,,inactive,0.416,inactive,,,0.17,49,13.3
CCCCCCC(C)(C)c1ccc([C@@H]2C[C@H](O)CC[C@H]2CCCO)c(O)c1,92,,,,,,,,,,,,,1.89
C=CCc1ccc(O)c(-c2ccc(O)c(CC=C)c2)c1 [HONOKIOL],42,0,> 10,168,6.46,,inactive,5.61,inactive,,,,,
